Experimental data from paper PMC11066147 (Heliyon, 2024).
“Also recorded” adds a separate entry of the source. Each block holds one substance with its values, some of them ahead of it.

What was measured:
proteins = details: ref [33]; cited from earlier work
[1] = tested on: clients from E. coli JM109 cells; experiment: co-affinity assay coupled to LC-MS, clients from E. coli JM109; type: binding
Summary of the method: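 Pull-down bait was His-tagged Hsp70 (wild type or linker-swap variant), immobilised on cobalt resin in TBS (10 mM Tris-HCl pH 7.5, 50 mM NaCl, 10 mM imidazole) for 4 h at 4 °C, then washed 5×. E. coli JM109 lysate (prey) was added overnight at 4 °C, followed by 5 washes. Elution used 290 mM imidazole. Eluates were run on silver-stained SDS-PAGE; unique bands were excised and identified by LC-MS.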

DnaK = DnaK (Escherichia coli, UniProt P0A6Y8); details: SPR; presence of ATP
[2] = tested on: clients from E. coli ΔdnaK52 cells; experiment: co-affinity assay coupled to LC-MS, clients from E. coli ΔdnaK52; type: binding
PfHsp70-1 [3] = target: T1, PfHsp70-1 (Plasmodium falciparum, UniProt Q8IB24); details: previous study, ref [10], cited from earlier work
PfHsp70-z = target: T2, PfHsp70-z (Plasmodium falciparum, UniProt Q8IC01); details: previous study, ref [10], cited from earlier work
T2 sequence (Q8IC01 1-873): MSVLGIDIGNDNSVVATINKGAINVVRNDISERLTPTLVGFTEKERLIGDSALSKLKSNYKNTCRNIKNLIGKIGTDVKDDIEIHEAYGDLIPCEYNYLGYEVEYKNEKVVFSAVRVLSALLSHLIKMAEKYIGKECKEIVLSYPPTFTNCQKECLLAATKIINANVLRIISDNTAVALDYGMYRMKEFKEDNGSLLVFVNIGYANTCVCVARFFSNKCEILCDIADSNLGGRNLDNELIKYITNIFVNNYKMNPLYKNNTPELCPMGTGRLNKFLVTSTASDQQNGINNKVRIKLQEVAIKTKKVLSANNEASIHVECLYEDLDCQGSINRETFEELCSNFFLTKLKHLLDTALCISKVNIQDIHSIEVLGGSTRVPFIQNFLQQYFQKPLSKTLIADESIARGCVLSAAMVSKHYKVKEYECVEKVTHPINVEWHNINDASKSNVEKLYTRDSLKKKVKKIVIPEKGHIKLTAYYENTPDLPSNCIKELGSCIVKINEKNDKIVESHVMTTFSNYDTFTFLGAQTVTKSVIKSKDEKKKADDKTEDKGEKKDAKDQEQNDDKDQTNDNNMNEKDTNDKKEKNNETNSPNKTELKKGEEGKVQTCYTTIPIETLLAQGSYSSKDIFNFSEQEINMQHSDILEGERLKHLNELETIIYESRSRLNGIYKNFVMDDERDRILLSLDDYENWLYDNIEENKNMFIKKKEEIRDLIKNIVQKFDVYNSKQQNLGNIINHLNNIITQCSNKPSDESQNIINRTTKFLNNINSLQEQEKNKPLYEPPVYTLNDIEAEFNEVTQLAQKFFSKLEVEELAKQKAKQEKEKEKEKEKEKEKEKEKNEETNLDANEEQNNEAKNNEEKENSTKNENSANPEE

PfHsp70-1 [4] = target: T1, PfHsp70-1; experiment: SPR self-association, immobilised ligand PfHsp70-1; type: binding

T1 sequence (Q8IB24 1-677): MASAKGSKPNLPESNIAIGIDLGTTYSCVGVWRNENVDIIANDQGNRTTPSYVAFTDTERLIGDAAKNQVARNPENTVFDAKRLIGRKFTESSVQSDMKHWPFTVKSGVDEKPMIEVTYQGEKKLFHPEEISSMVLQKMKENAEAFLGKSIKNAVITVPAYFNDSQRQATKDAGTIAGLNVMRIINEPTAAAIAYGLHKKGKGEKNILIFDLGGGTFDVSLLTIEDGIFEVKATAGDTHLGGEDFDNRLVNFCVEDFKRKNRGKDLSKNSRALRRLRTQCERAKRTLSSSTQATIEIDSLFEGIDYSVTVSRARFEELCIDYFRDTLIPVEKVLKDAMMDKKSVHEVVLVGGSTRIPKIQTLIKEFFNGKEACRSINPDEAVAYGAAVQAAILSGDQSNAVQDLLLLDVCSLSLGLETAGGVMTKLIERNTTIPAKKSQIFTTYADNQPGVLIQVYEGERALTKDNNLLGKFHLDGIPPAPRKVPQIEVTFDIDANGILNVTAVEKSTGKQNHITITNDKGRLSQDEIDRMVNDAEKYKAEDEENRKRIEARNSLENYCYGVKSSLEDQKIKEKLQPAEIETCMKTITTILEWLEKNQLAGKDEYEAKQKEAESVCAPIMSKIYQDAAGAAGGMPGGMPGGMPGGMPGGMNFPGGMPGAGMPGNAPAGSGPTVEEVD
DnaK, sequence (P0A6Y8 whole entry): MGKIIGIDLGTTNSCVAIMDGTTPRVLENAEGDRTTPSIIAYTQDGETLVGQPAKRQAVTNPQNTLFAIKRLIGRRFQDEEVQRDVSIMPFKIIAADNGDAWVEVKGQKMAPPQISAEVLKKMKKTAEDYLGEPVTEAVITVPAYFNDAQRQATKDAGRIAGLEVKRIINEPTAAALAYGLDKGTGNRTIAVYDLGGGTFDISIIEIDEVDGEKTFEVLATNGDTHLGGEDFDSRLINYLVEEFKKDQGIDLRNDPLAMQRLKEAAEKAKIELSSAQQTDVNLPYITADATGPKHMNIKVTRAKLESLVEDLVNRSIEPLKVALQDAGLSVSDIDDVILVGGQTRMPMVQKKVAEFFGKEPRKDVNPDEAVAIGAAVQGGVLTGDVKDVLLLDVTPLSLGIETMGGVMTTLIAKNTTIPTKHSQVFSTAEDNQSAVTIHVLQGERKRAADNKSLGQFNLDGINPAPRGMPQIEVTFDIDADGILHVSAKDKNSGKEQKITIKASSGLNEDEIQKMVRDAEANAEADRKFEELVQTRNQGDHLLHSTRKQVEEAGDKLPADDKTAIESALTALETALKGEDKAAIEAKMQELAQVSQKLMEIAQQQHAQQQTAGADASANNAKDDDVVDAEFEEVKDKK

- effect of ATP on self-association (DnaK): promoted by ATP
Substance: DnaK: E. coli Hsp70, recombinant
- number of aggregation-prone (unstable) clients (proteins): ~180 proteins
- association with CH60/GroEL [1]: not with DnaK
- pI of a further group of clients [1]: around 9.5
- pI of majority of clients [1]: 5.5–6.0
- pI of some unique clients [1]: above 10
- size of most clients [1]: around 50 kDa
- number of unique clients ([1]; unique relative to the other chaperone): 41 clients
- association with CH60/GroEL [2]: associated with DnaK within the E. coli ΔdnaK52 cell background
- number of clients bound [2]: 110 clients
- size of another prominent client cluster [2]: above 100 kDa

Substance: GFRLLLMYRF
- effect of nucleotide on peptide affinity (PfHsp70-1 [3]): regulated by ADP/ATP
- effect of nucleotide on peptide binding (PfHsp70-z): nucleotide independent

Substance: GFRNNNMYRF
- effect of nucleotide on peptide affinity (PfHsp70-1 [3]): regulated by ADP/ATP
- peptide preference (PfHsp70-1 [3]; vs GFRLLLMYRF): preferentially bind to the Asp-enriched peptide
- effect of nucleotide on peptide binding (PfHsp70-z): nucleotide independent
- peptide preference (PfHsp70-z; vs GFRLLLMYRF): preferentially bind to the Asp-enriched peptide

Substance: PfHsp70-1: canonical cytosolic Hsp70 chaperone of Plasmodium falciparum, recombinant
- self-association without nucleotide vs ADP (PfHsp70-1 [4]): comparable affinity in the absence of nucleotide and in the presence of ADP
- effect of ATP on self-association (PfHsp70-1 [4]; ATP vs apo- or ADP-states): tenfold increase; also recorded: promoted by ATP
